Screening data deposited in PubChem BioAssay by The Scripps Research Institute Molecular Screening Center.
SMARCA2 activ = SMARCA2 function activation, primary screen. actives 1% (n = 370,000). AID 652017. MG213 cells, MMTV-luciferase reporter, dexamethasone, overnight. activation, % at 9.1 µM; in the data active = activation above about 7.8%
NR2E3 ag-1 = agonists of human nuclear receptor NR2E3; Q9Y5X4; GST-NR2E3/biotin-RetCOR TR-FRET, 1536-well; inhibition of corepressor binding, % at 4.78 µM; actives 0.12% (n = 320,000); AID 2300;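 active = percent inhibition above the cutoff of mean plus 3 SD of all tested compounds, set per screening campaign, cut at about 20% in these data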
Target sequence (Q9Y5X4 whole entry, looked up): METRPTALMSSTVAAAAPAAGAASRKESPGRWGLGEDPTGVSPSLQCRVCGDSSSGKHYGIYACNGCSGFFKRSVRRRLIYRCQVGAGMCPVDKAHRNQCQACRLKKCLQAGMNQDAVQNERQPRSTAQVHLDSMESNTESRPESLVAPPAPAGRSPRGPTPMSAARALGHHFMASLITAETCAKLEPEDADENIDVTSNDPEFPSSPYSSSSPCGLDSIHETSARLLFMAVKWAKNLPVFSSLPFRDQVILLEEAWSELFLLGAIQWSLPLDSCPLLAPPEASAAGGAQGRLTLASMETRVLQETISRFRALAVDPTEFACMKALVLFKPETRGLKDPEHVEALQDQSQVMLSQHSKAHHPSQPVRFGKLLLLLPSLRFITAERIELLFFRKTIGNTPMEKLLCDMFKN
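Material: NR2E3–RetCOR corepressor complex / Amount: 1.35 nM GST-NR2E3 / Medium: Tris pH 7.5 / Compound: single nominal compound dose of 4.8 µM / Incubation: 5 h at 4 °C / Technique: TR-FRET, Eu(K)-anti-GST donor, streptavidin-D2 acceptor, ex 340, em 617/671 nm / Read-out basis: percent loss of FRET ratio relative to control wells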
NR2E3 ag-2 = agonists of human NR2E3 nuclear receptor. CHO-S Gal4-NCOR/VP16-NR2E3 two-hybrid, luciferase. actives 0.35% (n = 360,000). AID 602229. inhibition of corepressor binding, % at 3.98 µM. Q9Y5X4;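 active = inhibition above the mean of all tested compounds plus 3 SD, cut at about 70% in these data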;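 also: higher means lower luciferase signal from less NR2E3 corepressor binding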
NR2F2 inh = NR2F2 (human) inhibition, primary screen. P24468. HEK293T NGFI-A luciferase reporter, luminescence. inhibition, % at 8.6 µM. actives 0.7% (n = 370,000). AID 686940;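 active = inhibition above a per-plate cutoff, mean inhibition of test wells between control levels plus 3 SD, cut at about 38% in these data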;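 also: cells cotransfected with COUP-TFII expression vector driving the NGFI-A reporter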
GalR3 antagonist = human GalR3 antagonism. actives 0.44% (n = 360,000). AID 651719. inhibition, % at 3 µM. O60755. HEK293 GalR3-CNG cAMP membrane potential fluorescence; galR3 body fused to GalR1 C-terminus;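 active = inhibition above the screen-wide average plus 3 SD, cut at about 13% in these data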;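 also: forskolin and galanin both at EC90 stimulate the cells; cAMP rise reported by CNG channel membrane potential dye signal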
Target sequence (O60755 1-299 limits assumed): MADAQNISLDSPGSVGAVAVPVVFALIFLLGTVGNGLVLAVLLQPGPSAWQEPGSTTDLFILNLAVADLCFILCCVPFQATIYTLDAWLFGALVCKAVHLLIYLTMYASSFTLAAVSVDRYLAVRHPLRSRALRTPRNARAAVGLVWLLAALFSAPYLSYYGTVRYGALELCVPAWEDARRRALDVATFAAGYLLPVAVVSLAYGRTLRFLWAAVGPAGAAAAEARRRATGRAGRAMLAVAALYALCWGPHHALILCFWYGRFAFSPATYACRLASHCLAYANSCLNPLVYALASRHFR
GalR3 conf = GalR3 (human) antagonism, confirmation | shares compounds with GalR3 antagonist | HEK293 GalR3 CNG cAMP biosensor, membrane potential fluorescence; galR3 fused to GalR1 carboxy tail; challenged with forskolin and galanin at EC90 | inhibition, % at 3 µM | actives 59% (n = 1,600) | AID 652245;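 active = inhibition above the primary screen's cutoff, the mean inhibition of all screened compounds plus 3 SD, cut at about 13% in these data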
HEK-CNG parental = acts as nonspecific agonist in parental HEK-CNG cells; shares compounds with GalR3 antagonist; HEK293-CNG parental cells, cAMP membrane potential fluorescence; normalised: DMSO wells 0%, forskolin wells 100%; activation, % at 3 µM; actives 10% (n = 1,600); in the data active = activation above about 1.3%
Of the large screens only hits and unclear results are named; the others gave an inactive call (follow-up assays come after a bar, where shown). Only some compounds are listed: those with a hit (about 2.2% of all), similar ones and a draw of the others.

C=CCN(CC=C)C(=S)NC(=O)c1ccc(OC)cc1	none
CCCOc1cccc(C2C(C(=O)c3ccc(C)o3)=C(O)C(=O)N2c2nc(C)c(C(C)=O)s2)c1 (centres undefined)	GalR3 antagonist 27.8 | GalR3 conf 13.3 | HEK-CNG parental inactive
CCOc1ccc2[nH]c(=O)c(CN(Cc3ccco3)C(CC)c3nnnn3Cc3ccccc3)cc2c1 (centres undefined)	GalR3 antagonist 24 | GalR3 conf inactive | HEK-CNG parental inactive
COC(=O)[C@H](C(C)C)N1Cc2nnn(Cc3ccccc3)c2-c2cc(F)ccc2S1(=O)=O	none (no result: NR2E3 ag-1, NR2E3 ag-2, GalR3 antagonist)
Cc1cccc(-c2noc(CCCC(=O)Nc3cccnc3)n2)c1	none
COc1ccc(C2=NN(C(=O)c3ccccc3)C(c3ccc(OC)c(OC)c3)C2)cc1OC (centres undefined)	none (no result: NR2E3 ag-1)
O=C(CCCc1nc(-c2ccccc2)no1)NC1CCCC1	none
Cc1sc(-c2ccccn2)nc1OC(=O)c1ccc(Cl)c(Cl)c1	none
Cc1noc(NS(=O)(=O)c2ccc(N/C=C\C(=O)c3ccc(Br)cc3)cc2)c1C	none
Fc1ccc(-c2n[nH]c(=S)n2N=Cc2ccc(-c3ccccc3)cc2)cc1	none (no result: NR2E3 ag-1, NR2E3 ag-2, GalR3 antagonist)
Cn1ccnc1SCC(=O)Nc1ccc(Oc2ccccc2)cc1	none
CCSc1nnc(N2C(=O)C(O)=C(C(=O)c3ccco3)C2c2cccc(OC)c2)s1 (centres undefined)	GalR3 antagonist 14.0 | GalR3 conf inactive | HEK-CNG parental inactive
CN(C)c1ccc(NC(=O)c2ccc3c(c2)nnn3C)cc1	none
Cc1nc(C)n(CCNS(=O)(=O)c2ccc(C)c(C)c2)n1	GalR3 antagonist 18 | GalR3 conf inactive | HEK-CNG parental inactive
O=C(COC(=O)c1cccc(Br)c1)Nc1ccc2[nH]c(=O)[nH]c2c1	GalR3 antagonist 32.5 | GalR3 conf 48.8 | HEK-CNG parental inactive
COc1cc(CNCC(O)c2ccccc2)ccc1OCc1ccc(Cl)nc1 (centres undefined)	GalR3 antagonist 26 | GalR3 conf 43 | HEK-CNG parental 2.3
CCCC#Cc1ccc(CC[C@H]2O[C@H]3CC[C@@H](CO)O[C@H]3C[C@H]2NC(=O)CN2CCOCC2)cc1	none (no result: NR2E3 ag-1, NR2E3 ag-2, GalR3 antagonist)
CCCCNS(=O)(=O)/C=C/c1cc(C)ccc1CNC(=O)OC(C)(C)C	none (no result: NR2E3 ag-1, NR2E3 ag-2, GalR3 antagonist)
O=C(/C=C/c1ccccc1Cl)c1ccccc(=O)c1O	none
C[C@H]1CN=C2N(CCNC(=O)CCC3CCCCC3)[C@H](Cc3ccc(O)cc3)CN21	GalR3 antagonist 17.3 | GalR3 conf inactive | HEK-CNG parental inactive
C=CCN1C(=O)[C@@H](CC(=O)NCCC(C)C)[C@]2(C(=O)OCC)CCCCC/C=C/12	none (no result: NR2E3 ag-1, NR2E3 ag-2, GalR3 antagonist)
CCCc1ccc(O)c(N=Cc2cc(Br)cc(OCC)c2O)c1	GalR3 antagonist 16 | GalR3 conf inactive | HEK-CNG parental inactive
COc1ccc(N2C(=O)CN(Cc3cc(OC)c(OC)c(OC)c3)C2=S)cc1	GalR3 antagonist 14 | GalR3 conf inactive | HEK-CNG parental inactive
CCOC(=O)CCCNC(=O)OCCCN1CCC2(CCC(c3ccccc3)CC2)C1=O (centres undefined)	none (no result: NR2E3 ag-1, NR2E3 ag-2, GalR3 antagonist)
OCC[C@@H]1C[C@@H](O)[C@H](O)[C@]2(CCc3ccccc3O2)O1	none (no result: GalR3 antagonist) | GalR3 conf 18.2 | HEK-CNG parental inactive
CC(Oc1ccc(Cl)cc1Cl)C(=O)Nc1cccc(O)c1 (centres undefined)	GalR3 antagonist 14.5 | GalR3 conf 15.1 | HEK-CNG parental inactive
CC(C)C[C@H](NC1(C(=O)NC2CCCCC2)CCN(C(=O)OC(C)(C)C)CC1)C(=O)NCCc1c[nH]c2ccccc12	none (no result: SMARCA2 activ, NR2E3 ag-1, NR2E3 ag-2, GalR3 antagonist)
Cc1cccc(C(=O)O/N=C(\N)CS(=O)(=O)c2ccccc2)c1	none
Cc1ccc(-c2noc(CN3CCOCC3)n2)cc1	none
COC(=O)[C@]12C[C@H](CC(=O)N3CCN(C(=O)c4ccco4)CC3)C(=O)N(Cc3ccc4c(c3)OCO4)C1=C[C@H](C(C)C)O[C@@H]2C1CC1	none (no result: NR2E3 ag-1, NR2E3 ag-2, GalR3 antagonist)
O=C(c1ccc(F)cc1Cl)N1CCC(Oc2cccnc2)CC1	none (no result: NR2E3 ag-1, NR2E3 ag-2, GalR3 antagonist)
CCCCNC(=O)C1(C(=O)c2ccc(OC)cc2)CC(c2ccccn2)=NO1 (centres undefined)	none (no result: NR2E3 ag-1, NR2E3 ag-2, GalR3 antagonist)
Cc1ccc(N(CC(=O)NCc2ccco2)C(=O)CCC(=O)Nc2nccs2)cc1	GalR3 antagonist 14.3 | GalR3 conf inactive | HEK-CNG parental inactive
COc1ccc(/C=N/NC(=O)c2c(C)n(C)c3ccc(OC)cc23)c(OC)c1	GalR3 antagonist 14 | GalR3 conf inactive | HEK-CNG parental inactive
CCn1c(C)c(C(C)=O)c(N2CCN(c3ccccc3)CC2)nc1=S	GalR3 antagonist 42.0 | GalR3 conf inactive | HEK-CNG parental inactive
CN1C2=N[C@H](c3ccccc3)CC(=O)N2/C(=C\c2ccccc2)C1Cc1ccccc1 (some centres undefined)	none (no result: NR2E3 ag-1, NR2E3 ag-2, GalR3 antagonist)
CCN1CCN(C(=O)c2cc(-c3ccc(Cl)s3)nc3ccccc23)CC1	none (no result: NR2E3 ag-1)
Cc1oc(-c2ccccc2)cc1C(=O)Nc1cccc(/C=C\C(=O)O)c1	GalR3 antagonist 71 | GalR3 conf 91 | HEK-CNG parental inactive
COc1cccc(-n2c(C)c(C(C)=O)c(C(C)=O)c2C)c1	GalR3 antagonist 15 | GalR3 conf inactive | HEK-CNG parental inactive
COc1cc(C)ccc1OCc1cc(C(=O)N2C[C@H]3CC[C@H]2C3)no1	none
Cc1ccccc1NC(=O)CSc1nc(N)c2c3c(sc2n1)CSC(C)(C)C3	GalR3 antagonist 21.1 | GalR3 conf 38.8 | HEK-CNG parental inactive
COc1ccc(NC(=O)c2ccc(-c3c(C)noc3C)c3ccoc23)cn1	GalR3 antagonist 44 (no result: NR2E3 ag-1) | GalR3 conf inactive | HEK-CNG parental inactive
CCOc1ccc(-n2c(SCc3nc4ccccc4[nH]3)nnc2-c2cccc(Cl)c2)cc1	none (no result: NR2E3 ag-1, NR2E3 ag-2, GalR3 antagonist)
Cc1cccc(NC(=O)C2C(C(=O)O)C3C=CC2C32CC2)c1C (centres undefined)	none
NCCOc1ccc(C23CC4CC(CC(C4)C2)C3)cc1	GalR3 antagonist 27 | GalR3 conf 28 | HEK-CNG parental 14
Nc1c(Cl)cc(-c2csc(NC(CO)c3nc4ccccc4n3CCOCCO)n2)cc1Cl (centres undefined)	GalR3 antagonist 64 | GalR3 conf inactive | HEK-CNG parental inactive
Cc1ccc(CN2CCN(/N=C/c3ccc(C(F)(F)F)cc3)CC2)cc1	GalR3 antagonist 16 | GalR3 conf inactive | HEK-CNG parental inactive
CCC(=O)OCCNc1cc(Sc2nccn2C)c2nonc2c1[N+](=O)[O-]	GalR3 antagonist 40.8 | GalR3 conf 20.6 | HEK-CNG parental inactive
COc1ccc(-n2c(COc3ccc(Cl)cc3)nnc2SCC(=O)Nc2ccc(Oc3ccccc3)cc2)cc1	none (no result: NR2E3 ag-1, NR2E3 ag-2, GalR3 antagonist)
COc1ccccc1NC(=S)NC(=O)c1c(-c2ccccc2Cl)noc1C	GalR3 antagonist 15 | GalR3 conf inactive | HEK-CNG parental inactive
